Key:
[1] = species: Rattus norvegicus; experiment: Tested for percent inhibition of AEA (N-arachidonoylethanolamine) metabolism in rat brain homogenates using [3H]anandamide as the labeled substrate at 100 uM; assay type: functional
[2] = molecular target: Cannabinoid receptor 1 (Homo sapiens) (UniProt P21554); experiment: Percent inhibition of specific binding of [3H]CP-55940 towards human cannabinoid receptor 1 from Chinese hamster ovary cell membranes at the concentration of 10 uM
How it was run: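 Membranes (40 μg) from CHO cells stably expressing human CB1 (grown in Ham's F12, 10% FBS, G418) were incubated with 1 nM [3H]-CP55,940 for 1 h at 30 °C in 50 mM Tris-HCl with MgCl2 and EDTA, pH 7.4, plus 50 μM PMSF. Nonspecific binding was defined with 10 μM HU-210. Filtration was on PEI-treated GF/B filters, followed by scintillation counting.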

[3] = molecular target: Cannabinoid receptor 2 (Homo sapiens) (UniProt P34972); experiment: Percent inhibition of specific binding of [3H]WIN-55212-2 towards human cannabinoid receptor 2 from Chinese hamster ovary cell membranes at the concentration of 10 uM
Sequence of Cannabinoid receptor 2 (Homo sapiens) (P34972 whole entry): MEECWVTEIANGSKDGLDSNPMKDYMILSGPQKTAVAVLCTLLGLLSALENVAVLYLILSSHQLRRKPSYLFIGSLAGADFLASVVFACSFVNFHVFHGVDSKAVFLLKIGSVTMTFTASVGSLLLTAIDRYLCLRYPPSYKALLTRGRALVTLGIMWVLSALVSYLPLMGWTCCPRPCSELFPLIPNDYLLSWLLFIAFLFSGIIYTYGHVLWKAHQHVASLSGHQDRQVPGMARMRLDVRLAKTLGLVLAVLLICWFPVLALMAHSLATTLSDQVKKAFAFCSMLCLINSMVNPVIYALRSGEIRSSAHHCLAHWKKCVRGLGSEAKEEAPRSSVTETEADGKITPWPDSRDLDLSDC
How it was run: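 Membranes (40 μg) from human CB2-transfected CHO cells (Ham's F12, 10% FBS, G418) were incubated with 1 nM [3H]-WIN 55,212-2 for 1 h at 30 °C in 50 mM Tris-HCl/MgCl2/EDTA, pH 7.4, with 50 μM PMSF. Bound radioligand was collected on 0.5% PEI-pretreated GF/B filters and counted by liquid scintillation.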

[4] = species: Rattus norvegicus; experiment: Percent inhibition of AEA (N-arachidonoylethanolamine) metabolism in rat brain homogenates using [3H]anandamide as the labeled substrate.; assay type: functional; set-up: concentration or dose not given beside the values; conditions: dose or concentration not given here
How it was run: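 Rat brain membranes with test compound or ethanol carrier and [3H]-AEA (2 μM final) in 10 mM Tris-HCl, 1 mM EDTA, 1% w/v fatty-acid-free BSA, pH 7.6, for 10 min at 37 °C. Ice plus chloroform/methanol (1:1) stopped the reaction, and the methanol/buffer phase was counted with quench correction. Blanks used water in place of homogenate. Values come from at least three experiments.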

[5] = species: Rattus norvegicus; experiment: Inhibition of AEA (N-arachidonoylethanolamine) metabolism using rat brain homogenates at pH 9 using [3H]anandamide as the labeled substrate; assay type: functional; conditions: dose or concentration not given here
How it was run: (§1)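 Rat brain membranes (adult, minus cerebellum) were homogenized in 20 mM HEPES pH 7.0 with 1 mM MgCl2, washed, preincubated 15 min at 37 °C, and stored at -70 °C. Incubation was with [3H]-AEA (2 μM final) for 10 min at 37 °C at pH 6 or pH 9. Chloroform/methanol stopped the reaction, and [3H]-ethanolamine in the aqueous phase was counted. pI50 and maximal inhibition came from 3–5 experiments (three homogenate preparations) over 3–100 μM (seven concentrations).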

[6] = species: Rattus norvegicus; experiment: Inhibition of AEA (N-arachidonoylethanolamine) metabolism using rat brain homogenates at pH 6 using [3H]-anandamide as the labeled substrate; assay type: functional; conditions: dose or concentration not given here; how it was run: as §1
[7] = species: Rattus norvegicus; experiment: Inhibition of AEA (N-arachidonoylethanolamine) metabolism using rat brain homogenates at pH 6 and at the concentration of 50 uM using [3H]anandamide as the labeled substrate; assay type: functional

Sequence of Cannabinoid receptor 1 (Homo sapiens) (P21554 whole entry): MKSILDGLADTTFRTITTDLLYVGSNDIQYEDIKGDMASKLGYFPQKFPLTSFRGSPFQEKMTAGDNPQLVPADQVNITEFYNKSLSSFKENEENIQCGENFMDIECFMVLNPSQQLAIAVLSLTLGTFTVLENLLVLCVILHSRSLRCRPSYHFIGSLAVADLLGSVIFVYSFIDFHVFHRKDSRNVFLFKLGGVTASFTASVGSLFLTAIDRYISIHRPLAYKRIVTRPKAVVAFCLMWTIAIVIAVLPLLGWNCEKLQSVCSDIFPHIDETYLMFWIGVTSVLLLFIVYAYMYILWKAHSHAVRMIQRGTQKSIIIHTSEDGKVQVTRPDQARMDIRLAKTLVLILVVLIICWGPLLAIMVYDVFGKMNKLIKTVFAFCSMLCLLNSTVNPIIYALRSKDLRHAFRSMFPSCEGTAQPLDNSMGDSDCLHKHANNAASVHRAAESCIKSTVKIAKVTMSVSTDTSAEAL

What does the source list for `CCCCCCCCCCCCCCCC(=O)Nc1ccc(C)cc1`?
inhibition [1]: 0%; inhibition [2]: 2.8%; inhibition [3]: 6.5%

Which inhibition [2] does the source give for `CCCCCCCCCCCCCCCC(=O)NCc1ccc(C)cc1` here?
Its inhibition is 4.8%.

What about the inhibition [3] of the same compound?
Its inhibition is 0.7%.

What about the inhibition [4] of the same compound?
Its inhibition is 100%.

Which inhibition [2] does the source give for `CCCCCCCCCCCCCCCC(=O)NCC(C)C` here?
Its inhibition is 18.5%.

What about the inhibition [3] of the same compound?
Its inhibition is 8.9%.

And the inhibition [4]?
Its inhibition is 6%.

Which results are given for `CCCCCCCCCCCCCCCC(=O)NCCO`?
inhibition [5]: 100%; inhibition [6]: 62%; inhibition [4]: 78%

How did the inhibition [1] turn out when `CCCCCCCCCCCCCCCC(=O)N(CC)CC` was run?
Its inhibition is 2%.

What about the inhibition [2] of the same compound?
Its inhibition is 3.3%.

And the inhibition [3]?
The inhibition was 2.7%.

For `CCCCCCCCCCCCCCCC(=O)Nc1ccc2ccccc2c1`, which inhibition [2] is on record?
The inhibition was 0.7%.

What about the inhibition [3] of the same compound?
Its inhibition is 0.1%.

And the inhibition [4]?
The inhibition was 28%.

Which results are given for `CCCCCCCCCCCCCCCC(=O)N1CCOCC1`?
inhibition [1]: 6%; inhibition [2]: 15.5%; inhibition [3]: 4.2%

For `CCCCCCCCCCCCCCCC(=O)N(C)C`, which inhibition [1] is on record?
Its inhibition is 30%.

And the inhibition [2]?
Its inhibition is 0.3%.

And the inhibition [3]?
Its inhibition is 6.4%.

Which results are given for `CCCCCCCCCCCCCCCC(=O)NCC(=O)OC`?
inhibition [5]: 100%; inhibition [2]: 7.3%; inhibition [6]: 75%; inhibition [3]: 4.1%; inhibition [4]: 100%

What does the source list for `CCCCCCCCCCCCCCCC(=O)Nc1cccc(O)c1`?
inhibition [1]: 51%; inhibition [2]: 40.9%; inhibition [3]: 3.9%

For `CCCCCCCCCCCCCCCC(=O)NCc1ccc(OC)cc1`, which inhibition [1] is on record?
The inhibition was 29%.

What about the inhibition [2] of the same compound?
The inhibition was 25.4%.

What about the inhibition [3] of the same compound?
Its inhibition is 3.7%.

Which results are given for `CCCCCCCCCCCCCCCC(=O)Nc1ccc(Cl)cc1`?
inhibition [2]: 11.1%; inhibition [3]: 7.4%; inhibition [4]: 11%

How did the inhibition [2] turn out when `CCCCCCCCCCCCCCCC(=O)NCCCCl` was run?
The inhibition was 30.6%.

And the inhibition [3]?
The inhibition was 14.3%.

And the inhibition [4]?
Its inhibition is 27%.

Which inhibition [2] does the source give for `CCCCCCCCCCCCCCCC(=O)NCC` here?
Its inhibition is 2.8%.

What about the inhibition [3] of the same compound?
Its inhibition is 10%.

What about the inhibition [4] of the same compound?
Its inhibition is 72%.

For `CCCCCCCCCCCCCCCC(=O)NCCBr`, which inhibition [2] is on record?
The inhibition was 35.8%.

What about the inhibition [3] of the same compound?
The inhibition was 15.1%.

What about the inhibition [4] of the same compound?
The inhibition was 41%.

How did the inhibition [2] turn out when `CCCCCCCCCCCCCCCC(=O)Nc1ccccc1C` was run?
Its inhibition is 4.9%.

And the inhibition [3]?
Its inhibition is 6.5%.

What about the inhibition [4] of the same compound?
The inhibition was 31%.

Which results are given for `CCCCCCCCCCCCCCCC(=O)Nc1ccc(O)cc1`?
inhibition [1]: 55%; inhibition [2]: 44.8%; inhibition [3]: 5%

`CCCCCCCCCCCCCCCNC(=O)COC(C)=O` was tested. Which inhibition [2] did it give?
Its inhibition is 16%.

What about the inhibition [3] of the same compound?
The inhibition was 6%.

And the inhibition [4]?
Its inhibition is 87%.

`C=CCNC(=O)CCCCCCCCCCCCCCC` was tested. Which inhibition [2] did it give?
Its inhibition is 13.3%.

What about the inhibition [3] of the same compound?
The inhibition was 7.8%.

And the inhibition [4]?
Its inhibition is 67%.

Which results are given for `CCCCCCCCCCCCCCCC(=O)NC1CC1`?
inhibition [2]: 12.8%; inhibition [3]: 16.3%; inhibition [4]: 57%

Which inhibition [2] does the source give for `CCCCCCCCCCCCCCCC(=O)NCCC` here?
Its inhibition is 14.4%.

And the inhibition [3]?
Its inhibition is 6.1%.

And the inhibition [4]?
Its inhibition is 49%.

With `CCCCCCCCCCCCCCCC(=O)Nc1ccccc1O` as the compound, how does the inhibition [1] read?
Its inhibition is 53%.

What about the inhibition [2] of the same compound?
Its inhibition is 10.8%.

What about the inhibition [3] of the same compound?
The inhibition was 2.7%.

What does the source list for `CCCCCCCCCCCCCCCC(=O)NCCc1ccccc1`?
inhibition [1]: 19%; inhibition [2]: 22.8%; inhibition [3]: 1.3%

With `CCCCCCCCCCCCCCCC(=O)NC(C)C` as the compound, how does the inhibition [5] read?
Its inhibition is 39%.

What about the inhibition [7] of the same compound?
The inhibition was 4%.

And the inhibition [4]?
The inhibition was 61%.

Which results are given for `CCCCCCCCCCCCCCCC(=O)NCCF`?
inhibition [1]: 6%; inhibition [2]: 8.2%; inhibition [3]: 3.9%

How did the inhibition [2] turn out when `CCCCCCCCCCCCCCCC(=O)NCCCC` was run?
The inhibition was 19.6%.

And the inhibition [3]?
The inhibition was 12.9%.

What about the inhibition [4] of the same compound?
Its inhibition is 24%.

With `CCCCCCCCCCCCCCCC(=O)NC` as the compound, how does the inhibition [2] read?
Its inhibition is 2.5%.

And the inhibition [4]?
The inhibition was 100%.

Which inhibition [2] does the source give for `CCCCCCCCCCCCCCCC(=O)NC(C)(C)CO` here?
The inhibition was 15.7%.

And the inhibition [3]?
The inhibition was 6.7%.

What about the inhibition [4] of the same compound?
The inhibition was 0%.

`CCCCCCCCCCCCCCCC(=O)Nc1ccccc1` was tested. Which inhibition [2] did it give?
The inhibition was 2.8%.

And the inhibition [3]?
The inhibition was 0.5%.

What about the inhibition [4] of the same compound?
The inhibition was 18%.

`CCCCCCCCCCCCCCCC(=O)NC1CCCC1` was tested. Which inhibition [1] did it give?
The inhibition was 43%.

What about the inhibition [2] of the same compound?
Its inhibition is 27.1%.

And the inhibition [3]?
The inhibition was 9.5%.

`CCCCCCCCCCCCCCCC(=O)NCCCO` was tested. Which inhibition [5] did it give?
The inhibition was 81%.

And the inhibition [2]?
Its inhibition is 15%.

What about the inhibition [6] of the same compound?
The inhibition was 45%.

What about the inhibition [3] of the same compound?
The inhibition was 6.4%.

What about the inhibition [4] of the same compound?
Its inhibition is 61%.

`CCCCCCCCCCCCCCCC(=O)NOC` was tested. Which inhibition [2] did it give?
The inhibition was 18.1%.

And the inhibition [3]?
The inhibition was 5.2%.

What about the inhibition [4] of the same compound?
Its inhibition is 46%.

Which results are given for `CCCCCCCCCCCCCCCC(=O)NC(c1ccccc1)c1ccccc1`?
inhibition [1]: 0%; inhibition [2]: 2.2%; inhibition [3]: 1.1%

For `CCCCCCCCCCCCCCCC(=O)NC1CCCCC1`, which inhibition [1] is on record?
The inhibition was 11%.

Which inhibition [2] does the source give for `CCCCCCCCCCCCCCCC(N)=O` here?
The inhibition was 11.7%.

What about the inhibition [3] of the same compound?
The inhibition was 12.9%.

What about the inhibition [4] of the same compound?
The inhibition was 51%.

With `CCCCCCCCCCCCCCCC(=O)NC(C)(C)C` as the compound, how does the inhibition [2] read?
Its inhibition is 24.6%.

And the inhibition [3]?
The inhibition was 2%.

And the inhibition [4]?
The inhibition was 0%.

How did the inhibition [2] turn out when `CCCCCCCCCCCCCCCC(=O)NCCCl` was run?
The inhibition was 25.2%.

What about the inhibition [3] of the same compound?
The inhibition was 13.5%.

And the inhibition [4]?
Its inhibition is 48%.
